Reference: ChEMBL document CHEMBL4184298, “Development of Potent Inhibitors of Receptor Tyrosine Kinases by Ligand-Based Drug Design and Target-Biased Phenotypic Screening” (J Med Chem, 2018)

How the values were obtained:
[1] = molecular target: T1, Aurora kinase A (Homo sapiens, UniProt O14965); assay: Inhibition of human partial length Aurora A (E122 to K401 residues) expressed in mammalian expression system using poly [Glu, Try] 4:1 as substrate in presence of [gamma-33P]ATP
T1 sequence (O14965 whole entry): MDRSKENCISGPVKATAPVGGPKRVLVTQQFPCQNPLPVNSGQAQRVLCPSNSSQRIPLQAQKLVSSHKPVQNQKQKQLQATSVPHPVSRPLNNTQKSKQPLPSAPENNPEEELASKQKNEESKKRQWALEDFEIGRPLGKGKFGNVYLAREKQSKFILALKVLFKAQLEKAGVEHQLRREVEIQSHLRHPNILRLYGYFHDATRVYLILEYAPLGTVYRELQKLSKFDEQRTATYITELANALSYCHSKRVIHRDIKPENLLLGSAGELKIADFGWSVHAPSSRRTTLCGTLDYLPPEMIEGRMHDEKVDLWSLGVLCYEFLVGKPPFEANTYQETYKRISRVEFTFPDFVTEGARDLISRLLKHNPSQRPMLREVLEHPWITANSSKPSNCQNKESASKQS
How it was run: (§1)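 Radiometric assay on recombinant kinase: ³³P incorporation into the kinase substrate was measured and activity was expressed relative to a DMSO control.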

[2] = molecular target: RAC-alpha serine/threonine-protein kinase (Homo sapiens, UniProt P31749); assay: Inhibition of AKT (unknown origin) using poly [Glu, Try] 4:1 as substrate in presence of [gamma-33P]ATP; how it was run: as §1
[3] = molecular target: T2, Tyrosine-protein kinase receptor TYRO3 (Homo sapiens, UniProt Q06418); assay: Inhibition of wild-type human partial length TYRO3 (S497 to T814 residues) expressed in bacterial expression system using poly [Glu, Try] 4:1 as substrate in presence of [gamma-33P]ATP; how it was run: as §1
T2 sequence (Q06418 whole entry): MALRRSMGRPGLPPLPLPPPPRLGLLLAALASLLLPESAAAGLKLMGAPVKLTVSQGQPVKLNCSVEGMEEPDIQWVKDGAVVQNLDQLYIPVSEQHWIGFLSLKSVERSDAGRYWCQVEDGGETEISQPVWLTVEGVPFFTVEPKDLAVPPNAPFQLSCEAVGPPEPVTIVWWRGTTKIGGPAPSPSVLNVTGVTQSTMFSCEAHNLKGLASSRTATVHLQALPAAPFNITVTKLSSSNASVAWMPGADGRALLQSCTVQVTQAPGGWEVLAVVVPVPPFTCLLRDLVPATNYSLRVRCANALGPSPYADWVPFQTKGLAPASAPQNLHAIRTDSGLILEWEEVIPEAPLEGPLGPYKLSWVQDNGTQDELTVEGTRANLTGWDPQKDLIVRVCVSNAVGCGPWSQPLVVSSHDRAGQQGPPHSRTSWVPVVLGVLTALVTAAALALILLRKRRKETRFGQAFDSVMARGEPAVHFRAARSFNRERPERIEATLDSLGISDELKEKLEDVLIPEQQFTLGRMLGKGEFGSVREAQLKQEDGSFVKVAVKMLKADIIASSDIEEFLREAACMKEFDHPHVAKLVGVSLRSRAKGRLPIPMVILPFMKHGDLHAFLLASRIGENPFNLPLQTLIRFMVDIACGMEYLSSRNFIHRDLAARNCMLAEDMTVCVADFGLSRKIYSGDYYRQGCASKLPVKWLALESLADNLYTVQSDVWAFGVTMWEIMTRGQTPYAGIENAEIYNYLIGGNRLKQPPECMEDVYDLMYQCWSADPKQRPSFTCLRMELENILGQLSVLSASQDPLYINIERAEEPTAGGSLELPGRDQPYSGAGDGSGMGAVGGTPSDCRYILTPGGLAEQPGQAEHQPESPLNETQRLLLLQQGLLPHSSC

[4] = molecular target: Proto-oncogene tyrosine-protein kinase receptor Ret (Homo sapiens, UniProt P07949); assay: Inhibition of wild-type human partial length RET (E713 to D1014 residues) expressed in bacterial expression system using poly [Glu, Try] 4:1 as substrate in presence of [gamma-33P]ATP; how it was run: as §1
[5] = molecular target: T3, Receptor-type tyrosine-protein kinase FLT3 (Homo sapiens, UniProt P36888); assay: Inhibition of wild-type human partial length FLT3 (V592 to Y969 residues) expressed in bacterial expression system using poly [Glu, Try] 4:1 as substrate in presence of [gamma-33P]ATP
T3 sequence (P36888 whole entry): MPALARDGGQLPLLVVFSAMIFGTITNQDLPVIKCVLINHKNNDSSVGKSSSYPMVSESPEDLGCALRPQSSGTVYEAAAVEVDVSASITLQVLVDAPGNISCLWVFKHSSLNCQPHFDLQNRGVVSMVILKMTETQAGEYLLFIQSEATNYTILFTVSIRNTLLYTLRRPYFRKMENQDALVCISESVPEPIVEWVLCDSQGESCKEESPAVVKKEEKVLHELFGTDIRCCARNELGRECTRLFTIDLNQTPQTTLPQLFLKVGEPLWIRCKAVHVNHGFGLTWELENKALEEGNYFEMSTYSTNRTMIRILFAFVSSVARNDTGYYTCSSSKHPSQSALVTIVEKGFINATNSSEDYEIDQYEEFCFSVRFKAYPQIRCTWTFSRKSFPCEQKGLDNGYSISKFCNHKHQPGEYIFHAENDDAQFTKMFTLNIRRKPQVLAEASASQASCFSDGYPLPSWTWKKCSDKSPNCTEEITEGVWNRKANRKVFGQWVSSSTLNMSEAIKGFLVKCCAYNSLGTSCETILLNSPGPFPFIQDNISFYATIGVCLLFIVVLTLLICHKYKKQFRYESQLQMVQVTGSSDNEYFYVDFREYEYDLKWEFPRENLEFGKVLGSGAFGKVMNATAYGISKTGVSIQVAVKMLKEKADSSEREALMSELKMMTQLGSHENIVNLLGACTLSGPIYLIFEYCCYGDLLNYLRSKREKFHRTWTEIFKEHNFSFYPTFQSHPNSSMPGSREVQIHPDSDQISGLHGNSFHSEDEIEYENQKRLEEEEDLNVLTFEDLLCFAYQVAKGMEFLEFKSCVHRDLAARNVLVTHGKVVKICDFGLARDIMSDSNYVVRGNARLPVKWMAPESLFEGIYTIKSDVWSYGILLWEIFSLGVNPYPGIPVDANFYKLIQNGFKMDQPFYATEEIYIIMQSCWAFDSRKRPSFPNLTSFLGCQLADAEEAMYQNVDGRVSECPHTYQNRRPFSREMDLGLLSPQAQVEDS

[6] = molecular target: Hepatocyte growth factor receptor (Homo sapiens, UniProt P08581); assay: Inhibition of wild-type human partial length MET (D1010 to S1367 residues) expressed in bacterial expression system using poly [Glu, Try] 4:1 as substrate in presence of [gamma-33P]ATP; how it was run: as §1
[7] = molecular target: Serine/threonine-protein kinase mTOR (Homo sapiens, UniProt P42345); assay: Inhibition of wild-type human partial length MTOR (L1382 to W2549 residues) expressed in mammalian expression system using poly [Glu, Try] 4:1 as substrate in presence of [gamma-33P]ATP; how it was run: as §1

Sequence of Hepatocyte growth factor receptor (P08581 whole entry, the tested form may be a part): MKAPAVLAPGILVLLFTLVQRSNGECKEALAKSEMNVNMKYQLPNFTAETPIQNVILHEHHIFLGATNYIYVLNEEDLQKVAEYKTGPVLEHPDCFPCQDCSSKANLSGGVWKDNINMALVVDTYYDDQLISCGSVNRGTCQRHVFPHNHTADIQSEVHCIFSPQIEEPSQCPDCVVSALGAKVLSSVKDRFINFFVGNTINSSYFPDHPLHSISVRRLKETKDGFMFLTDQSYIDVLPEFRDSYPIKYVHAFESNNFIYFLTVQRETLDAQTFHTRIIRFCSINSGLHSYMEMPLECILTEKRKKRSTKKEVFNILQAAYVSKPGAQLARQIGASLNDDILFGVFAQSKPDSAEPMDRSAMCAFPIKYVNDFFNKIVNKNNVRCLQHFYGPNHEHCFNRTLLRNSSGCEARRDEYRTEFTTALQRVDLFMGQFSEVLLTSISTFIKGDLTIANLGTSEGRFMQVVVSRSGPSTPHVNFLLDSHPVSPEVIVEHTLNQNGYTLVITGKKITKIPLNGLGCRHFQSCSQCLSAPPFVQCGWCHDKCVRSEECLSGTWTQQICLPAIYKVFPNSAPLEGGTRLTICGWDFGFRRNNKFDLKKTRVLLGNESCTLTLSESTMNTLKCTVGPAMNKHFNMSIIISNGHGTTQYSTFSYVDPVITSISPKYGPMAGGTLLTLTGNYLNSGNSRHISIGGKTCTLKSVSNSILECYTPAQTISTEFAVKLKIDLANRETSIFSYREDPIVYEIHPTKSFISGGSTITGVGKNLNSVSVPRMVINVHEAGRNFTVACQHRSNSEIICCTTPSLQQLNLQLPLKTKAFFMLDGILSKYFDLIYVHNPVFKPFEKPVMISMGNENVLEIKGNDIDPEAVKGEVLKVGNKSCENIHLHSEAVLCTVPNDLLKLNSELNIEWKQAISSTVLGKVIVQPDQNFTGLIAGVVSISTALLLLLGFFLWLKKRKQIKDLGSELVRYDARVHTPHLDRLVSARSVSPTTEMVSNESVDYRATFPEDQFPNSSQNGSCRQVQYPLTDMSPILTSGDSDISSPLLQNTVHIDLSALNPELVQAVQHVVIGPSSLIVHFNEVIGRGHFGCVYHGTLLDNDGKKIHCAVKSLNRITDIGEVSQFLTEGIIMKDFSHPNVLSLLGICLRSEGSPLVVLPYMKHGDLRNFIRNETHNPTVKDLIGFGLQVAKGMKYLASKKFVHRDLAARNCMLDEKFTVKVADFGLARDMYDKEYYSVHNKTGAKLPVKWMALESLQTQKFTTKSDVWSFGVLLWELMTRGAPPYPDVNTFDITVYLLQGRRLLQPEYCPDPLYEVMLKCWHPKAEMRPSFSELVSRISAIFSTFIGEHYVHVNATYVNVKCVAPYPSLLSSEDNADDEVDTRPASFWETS
Sequence of RAC-alpha serine/threonine-protein kinase (P31749 whole entry, the tested form may be a part): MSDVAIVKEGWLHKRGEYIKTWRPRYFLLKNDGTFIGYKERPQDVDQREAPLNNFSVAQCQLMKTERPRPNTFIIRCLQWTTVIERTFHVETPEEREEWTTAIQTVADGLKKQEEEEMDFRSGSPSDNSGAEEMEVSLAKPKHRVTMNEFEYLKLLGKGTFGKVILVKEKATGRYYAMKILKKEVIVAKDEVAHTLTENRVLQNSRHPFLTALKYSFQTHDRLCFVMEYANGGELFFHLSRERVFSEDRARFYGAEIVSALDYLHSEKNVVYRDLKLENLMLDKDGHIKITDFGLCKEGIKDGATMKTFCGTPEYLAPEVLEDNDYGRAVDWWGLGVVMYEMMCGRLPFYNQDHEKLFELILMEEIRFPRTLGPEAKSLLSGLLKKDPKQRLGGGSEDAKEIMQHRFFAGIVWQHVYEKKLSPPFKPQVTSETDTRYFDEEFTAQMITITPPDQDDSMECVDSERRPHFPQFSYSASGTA
Sequence of Proto-oncogene tyrosine-protein kinase receptor Ret (P07949 whole entry, the tested form may be a part): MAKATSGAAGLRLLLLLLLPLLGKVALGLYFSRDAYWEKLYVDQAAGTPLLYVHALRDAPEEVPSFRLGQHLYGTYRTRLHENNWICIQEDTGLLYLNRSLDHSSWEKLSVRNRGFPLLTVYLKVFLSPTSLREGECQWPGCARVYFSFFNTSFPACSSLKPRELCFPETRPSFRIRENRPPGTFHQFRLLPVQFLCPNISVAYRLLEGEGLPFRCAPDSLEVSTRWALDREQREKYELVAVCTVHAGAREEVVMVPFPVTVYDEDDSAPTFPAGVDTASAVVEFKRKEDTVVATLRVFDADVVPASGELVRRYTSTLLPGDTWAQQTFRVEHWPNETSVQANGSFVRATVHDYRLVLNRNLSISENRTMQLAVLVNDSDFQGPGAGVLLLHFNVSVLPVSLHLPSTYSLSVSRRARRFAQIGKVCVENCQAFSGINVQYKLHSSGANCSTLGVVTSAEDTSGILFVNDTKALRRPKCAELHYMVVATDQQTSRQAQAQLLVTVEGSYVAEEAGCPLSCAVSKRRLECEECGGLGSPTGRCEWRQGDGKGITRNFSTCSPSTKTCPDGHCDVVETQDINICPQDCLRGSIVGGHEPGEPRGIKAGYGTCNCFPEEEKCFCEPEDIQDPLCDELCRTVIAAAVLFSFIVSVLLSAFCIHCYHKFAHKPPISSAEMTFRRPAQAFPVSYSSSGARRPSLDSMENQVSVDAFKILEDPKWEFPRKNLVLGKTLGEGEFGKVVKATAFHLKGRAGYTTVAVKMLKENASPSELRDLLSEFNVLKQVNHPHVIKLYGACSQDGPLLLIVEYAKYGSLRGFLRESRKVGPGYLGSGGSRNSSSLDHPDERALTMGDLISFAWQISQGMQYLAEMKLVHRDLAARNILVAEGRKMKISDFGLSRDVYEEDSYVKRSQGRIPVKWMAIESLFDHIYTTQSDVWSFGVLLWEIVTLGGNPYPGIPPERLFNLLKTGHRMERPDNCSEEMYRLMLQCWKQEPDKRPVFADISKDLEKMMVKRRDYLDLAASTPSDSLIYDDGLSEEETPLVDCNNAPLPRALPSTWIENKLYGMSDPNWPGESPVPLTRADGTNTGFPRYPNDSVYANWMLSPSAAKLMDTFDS

SMILES	IC50 [1] [nM]	IC50 [2] [nM]	IC50 [3] [nM]	IC50 [4] [nM]	IC50 [5] [nM]	IC50 [6] [nM]	IC50 [7] [nM]
CCN1CCN(c2ccc(-c3nn(Cc4cn(Cc5ccccc5)nn4)c4nc(NC)ncc34)cn2)CC1	> 10000	1900	1900	6200	> 10000	6300	> 10000
CNc1ncc2c(-c3ccc(N4CCN(C)CC4)nc3)nn(Cc3cn(Cc4ccccc4)nn3)c2n1	730	> 10000	> 10000	900	700	> 10000	> 10000
CNc1ncc2c(-c3ccc(N4CCN(C(=O)C(C)(C)C)CC4)nc3)nn(Cc3cn(Cc4ccccc4)nn3)c2n1	840	> 10000	> 10000	4000	1200	> 10000	> 10000
CNc1ncc2c(-c3ccc(N4CCNCC4)nc3)nn(CC3CCCC3)c2n1	160	> 10000	> 10000	50	20	2100	> 10000
CNc1ncc2c(-c3ccc(N4CCN(C)CC4)nc3)nn(CC3CCCC3)c2n1	30	> 10000	3670	60	8	3500	> 10000
CNc1ncc2c(-c3ccc(N4CCNCC4)nc3)nn(Cc3cn(-c4ccsc4C(=O)OC)nn3)c2n1	790	> 10000	> 10000	430	860	> 10000	> 10000
CNc1ncc2c(-c3ccc(N4CCNCC4)nc3)nn(CC3OCCO3)c2n1	660	> 10000	> 10000	160	100	> 10000	> 10000
CNc1ncc2c(-c3ccc(OC)cc3)nn(CC3OCCO3)c2n1	560	> 10000	> 10000	1200	250	> 10000	> 10000
Nc1nc(Nc2ccc3c(c2)CC[C@@H](N2CCCC2)CC3)nn1-c1cc2c(nn1)-c1ccccc1CCC2 [BEMCENTINIB]	26	> 10000	17	3	0.9	3400	> 10000
CNc1ncc2c(-c3ccc(N4CCNCC4)cc3)nn(Cc3cn(Cc4ccccc4)nn3)c2n1	> 10000	> 10000	> 10000	> 10000	> 10000	> 10000	> 10000
CCN1CCN(c2ccc(-c3nn(CC4CCCC4)c4nc(NC)ncc34)cn2)CC1	280	> 10000	> 10000	440	100	> 10000	> 10000
CNc1ncc2c(-c3ccc(N4CCN(C(=O)C(C)(C)C)CC4)nc3)nn(CC3CCCC3)c2n1	610	> 10000	> 10000	> 10000	300	> 10000	> 10000
